The text below walks through data of ChEMBL document CHEMBL3102708, “Chartarlactams A-P, phenylspirodrimanes from the sponge-associated fungus Stachybotrys chartarum with antihyperlipidemic activities” (J Nat Prod, 2014).

Series [1] deals with HepG2. The experiment in a line: Antihyperlipidemic activity in human HepG2 cells assessed as reduction of oleic acid-induced lipid accumulation at 10 uM […] measured after 6 hrs by Oil Red O staining. Format: functional, cell-based. Put shortly:
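HepG2 cells were grown in DMEM with 10% FBS and penicillin/streptomycin (100 μg/mL). At 70–80% confluence they received 100 μM oleic acid for 12 h, then 10 μM compound in DMEM/100 μM oleic acid for 6 h more. Lovastatin was the positive control and DMEM/oleic acid the blank. Neutral lipid was stained with Oil Red O and read at 358 nm, n = 8, repeated in triplicate, mean ± SEM.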

In series [2] the test system is HepG2. The experiment in a line: Cytotoxicity against human HepG2 cells up to 100 uM. It is filed as cell-based.
Series [3] has as its system HepG2. The experiment in a line: Antihyperlipidemic activity in human HepG2 cells assessed as reduction of oleic acid-induced intracellular triglyceride accumulation at 10 uM […] measured after 6 hrs. Format: functional, cell-based. Put shortly:
(§1)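 HepG2 cells were kept in DMEM with 10% FBS and penicillin/streptomycin (100 μg/mL). At 70–80% confluence they were loaded with 100 μM oleic acid in DMEM for 12 h, then exposed to 10 μM compound in DMEM/100 μM oleic acid for a further 6 h. Lovastatin was the positive control and DMEM/oleic acid the blank. Intracellular TC and TG were measured with kits, n = 3, repeated in triplicate, mean ± SEM.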

The test system of series [4] is HepG2. The experiment in a line: Antihyperlipidemic activity in human HepG2 cells assessed as reduction of oleic acid-induced intracellular total cholesterol accumulation at 10 uM […] measured after 6 hrs. Format: functional, cell-based. Put shortly: as §1

SMILES strings stand for the structures. The source made the active and inactive calls. The calls are words filed in the database; no cut-off is given here.

In the case of `CC(=O)O[C@@H]1[C@H](O)C[C@@]2(C)[C@@H](CC[C@@H](C)[C@]23Cc2c(O)cc4c(c2O3)CNC4=O)C1(C)C`, the result with HepG2 [1] and with HepG2 [3] was Active. For the same compound, the Activity result in the series on HepG2 [2] is recorded as “Non-toxic”.

`C[C@@H]1CC[C@H]2C(C)(C)[C@H](O)CC[C@]2(C)[C@@]12Cc1c(O[C@H]3O[C@H](CO)[C@@H](O)[C@H](O)[C@H]3O)cc3c(c1O2)CNC3=O`: the outcome with HepG2 [1] and in the series with HepG2 [4] was Active. In the series on HepG2 [2], the Activity entry is listed as “Non-toxic”.

As to `C[C@@H]1CC[C@H]2C(C)(C)[C@H](O)[C@H](O)C[C@]2(C)[C@@]12Cc1c(O)cc3c(c1O2)CN(CCO)C3=O`, the Activity result with HepG2 [2] is on record as “Non-toxic”.

With `C[C@@H]1CC[C@H]2C(C)(C)[C@H](O)CC[C@]2(C)[C@@]12Cc1c(O)cc3c(c1O2)C(=O)NC3=O`, in the series with HepG2 [2], the Activity result is “Non-toxic”.

For the compound `C[C@@H]1CC[C@H]2C(C)(C)[C@H](O)CC[C@]2(C)[C@@]12Cc1c(O)cc3c(c1O2)CNC3=O`, the Activity result with HepG2 [2] is listed as “Non-toxic”.

On to `C[C@@H]1CC[C@H]2C(C)(C)[C@H](O)CC[C@]2(C)[C@@]12Cc1c(O)cc3c(c1O2)CN(CCCCC(=O)O)C3=O`, for which the Activity result with HepG2 [2] is on record as “Non-toxic”.

In the case of `C[C@@H]1CC[C@H]2C(C)(C)[C@H](O)[C@H](O)C[C@]2(C)[C@@]12Cc1c(O)cc3c(c1O2)CNC3=O`, in the series with HepG2 [2], the Activity result was “Non-toxic”.

In the case of `C[C@H]1CC[C@H]2C(C)(C)[C@H](O)[C@H](O)C[C@]2(C)[C@@]12Cc1c(O)cc3c(c1O2)CNC3=O`, the Activity result with HepG2 [2] is listed as “Non-toxic”.

Turning to `C[C@@H]1CC[C@H]2[C@](C)(CO)[C@H](O)CC[C@]2(C)[C@@]12Cc1c(O)cc3c(c1O2)CNC3=O`, in the series on HepG2 [2], the Activity result is reported as “Non-toxic”.

Regarding `C[C@@H]1CC[C@H]2C(C)(C)[C@H](O)CC[C@]2(C)[C@@]12Cc1c(O)cc3c(c1O2)CN(CCO)C3=O`, the Activity entry in the series on HepG2 [2] is on record as “Non-toxic”.

As to `CC(=O)O[C@@H]1CC[C@@]2(C)[C@@H](CC[C@@H](C)[C@]23Cc2c(O)cc4c(c2O3)CNC4=O)C1(C)C`, in the series with HepG2 [2], the Activity entry is given as “Non-toxic”.

In the case of `C[C@H]1CC[C@H]2C(C)(C)[C@H](O)[C@H](O)C[C@]2(C)[C@@]12Cc1c(O)cc3c(c1O2)C(=O)NC3`, in the series on HepG2 [2], the Activity result is recorded as “Non-toxic”.

For the compound `C[C@@H]1CC[C@H]2C(C)(C)[C@@H](O)[C@H](O)C[C@]2(C)[C@@]12Cc1c(O)cc3c(c1O2)CNC3=O`, the Activity result in the series on HepG2 [2] is “Non-toxic”.

For the compound `C[C@@H]1CC[C@H]2C(C)(C)[C@H](O)CC[C@]2(C)[C@@]12Cc1c(O)cc3c(c1O2)CN(C(Cc1ccccc1)C(=O)O)C3=O` (some centres not stated), the result with HepG2 [1], with HepG2 [4] and with HepG2 [3] was Active. In addition, in the series on HepG2 [2], the Activity result was “Non-toxic”.

As to `C[C@@H]1CC[C@H]2C(C)(C)[C@H](O)CC[C@]2(C)[C@@]12Cc1c(O)cc3c(c1O2)C(=O)NC3`, the outcome in the series with HepG2 [1], with HepG2 [4] and in the series with HepG2 [3] was Active. In the series with HepG2 [2], the Activity entry is recorded as “Non-toxic”.

`C[C@@H]1CC[C@H]2C(C)(C)C(=O)CC[C@]2(C)[C@@]12Cc1c(O)cc3c(c1O2)CNC3=O`: the outcome with HepG2 [1], in the series with HepG2 [4] and in the series with HepG2 [3] was Active. The Activity result with HepG2 [2] is given as “Non-toxic”.

With `C[C@H]1CC[C@H]2C(C)(C)[C@H](O)CC[C@]2(C)[C@@]12Cc1c(O)cc3c(c1O2)CN(CCO)C3=O`, the outcome in the series on HepG2 [1] and with HepG2 [4] was Active. For the same compound, the Activity entry in the series with HepG2 [2] was “Non-toxic”.

Regarding `C[C@@H]1CC[C@H]2C(C)(C)[C@H](O)[C@@H](O)C[C@]2(C)[C@@]12Cc1c(O)cc3c(c1O2)CNC3=O`, in the series with HepG2 [2], the Activity result is “Non-toxic”.

`C[C@@H]1CC[C@H]2C(C)(C)[C@H](O)CC[C@]2(C)[C@@]12Cc1c(O)cc3c(c1O2)C(=O)N(CCO)C3`: the Activity result in the series on HepG2 [2] was “Non-toxic”.

`C[C@H]1CC[C@H]2C(C)(C)[C@H](O)CC[C@]2(C)[C@@]12Cc1c(O)cc3c(c1O2)C(=O)NC3`: the result in the series with HepG2 [1] and in the series on HepG2 [3] was Active. In the series on HepG2 [2], the Activity entry is listed as “Non-toxic”.

For the compound `C[C@H]1CC[C@H]2C(C)(C)[C@H](O)CC[C@]2(C)[C@@]12Cc1c(O)cc3c(c1O2)CNC3=O`, the Activity result in the series on HepG2 [2] was “Non-toxic”.

On to `CC(=O)O[C@@H]1[C@H](OC(C)=O)C[C@@]2(C)[C@@H](CC[C@@H](C)[C@]23Cc2c(O)cc4c(c2O3)CNC4=O)C1(C)C`, for which, in the series on HepG2 [2], the Activity result is “Non-toxic”.

Take `C[C@@H]1CC[C@H]2C(C)(C)[C@H](O)CC[C@]2(C)[C@@]12Cc1c(O)cc3c(c1O2)/C(=C1\NC(=O)c2cc(O)c4c(c21)O[C@@]1(C4)[C@@H](C)CC[C@@H]2C(C)(C)[C@@H](O)CC[C@]21C)NC3=O`: the outcome in the series with HepG2 [1] and in the series on HepG2 [4] was Active. The Activity entry in the series on HepG2 [2] is reported as “Non-toxic”.
